T cell modulator: T cell immune modulation candidate; 2C CD8+ T cell-vesicle binding, flow cytometry; hits give low values; response (vesicle binding), % at 7 µM; 330,000 compounds, 0.068% hits; AID 2052;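 active = response, share of CD8 T cells binding vesicles, and their 90th percentile fluorescence all below set limits, cut at about 80% in these data, passing the limit was not always enough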;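 also: values below 100% mean blocked vesicle binding to the CD8+ T cells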
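Test system: purified 2C TCR transgenic mouse naive CD8+ T cells. Probe or stimulus: QL9-peptide-loaded Drosophila micro-vesicles bearing Ld, ICAM-1 and B7-1. Incubation: binding step 1.5 h, 37 °C, antibody labelling 20 min, ice. Measured by: flow cytometry of vesicle-bound cells.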
Yeast superoxide: caloric restriction mimetics inhibiting age-related superoxide in yeast. S. cerevisiae aged cells, superoxide DHE fluorescence; hits give low values. superoxide response (% of plate mean), % at 10 µM. 330,000 compounds, 0.18% hits. AID 2690;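 active = superoxide response under a set limit, about three screen SD below normal, cut at about 65% in these data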;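 also: yeast aged for seven days with compound at 30 °C before DHE staining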
S1P3 antag-1: S1P3 (human) receptor antagonism; 170,000 compounds, 0.27% hits; CHO S1P3 NFAT-BLA reporter, FRET fluorescence, antagonist mode; Q99500; inhibition, % at 4.98 µM; AID 485;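 active = inhibition above the plate cutoff, the mean inhibition of test wells on that plate plus 3 SD, cut at about 28% in these data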;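 also: cells challenged with S1P at its EC80 of 0.8 µM; blue over green emission ratio from cleaved BLA substrate after 4 h stimulation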
Target sequence (Q99500 whole entry, looked up): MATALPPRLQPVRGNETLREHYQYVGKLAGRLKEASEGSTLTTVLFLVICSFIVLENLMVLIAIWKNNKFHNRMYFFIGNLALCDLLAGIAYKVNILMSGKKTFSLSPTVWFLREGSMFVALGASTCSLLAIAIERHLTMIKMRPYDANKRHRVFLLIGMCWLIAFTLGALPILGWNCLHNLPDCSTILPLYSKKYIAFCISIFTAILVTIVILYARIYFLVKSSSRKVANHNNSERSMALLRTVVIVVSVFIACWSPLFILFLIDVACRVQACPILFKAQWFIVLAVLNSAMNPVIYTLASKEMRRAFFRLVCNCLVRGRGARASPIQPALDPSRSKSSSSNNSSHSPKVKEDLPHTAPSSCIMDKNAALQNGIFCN
S1P3 antag-2: confirmation of human S1P3 receptor antagonists | shares compounds with S1P3 antag-1 | CHO S1P3 NFAT-BLA reporter, FRET, antagonist mode | inhibition, % at 4.98 µM | 240 compounds, 30% hits | AID 1429;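 active = inhibition above the hit threshold that was computed for the earlier primary screen, cut at about 30% in these data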
CR mimetic CP: yeast aging superoxide inhibition, cherry pick confirmation | shares compounds with Yeast superoxide | S. cerevisiae aging, superoxide DHE fluorescence; hits give low values | superoxide response (% of plate), % at 10 µM | 850 compounds, 1% hits | AID 434994;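 active = superoxide signal below 65% of the plate average of sample wells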;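 also: cells aged with compound for 7 days at 30 degrees C before staining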
DHE fluor count: counter-screen for compounds affecting DHE oxidation and fluorescence in yeast; shares compounds with Yeast superoxide; S. cerevisiae BY4741, flow cytometry; hits give low values; fluorescence response, % at 10 µM; 850 tested, under 10 active; AID 435000;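 active = fluorescence response below 15%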;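 also: lower means stronger quenching of DHE signal or ROS scavenging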
A number is an active result; n = inactive; x = no result shown. In the library only some 0.41% were active in any assay of this set; here they are far more common.

SMILES | T cell modulator | Yeast superoxide | S1P3 antag-1 | CR mimetic CP | DHE fluor count | others
Cc1ccn2cc(C(=O)NCc3ccco3)nc2c1 | n | n | 29.5 | x | x | S1P3 antag-2=n
CCn1c2ccccc2c2cc(NC(C)=O)ccc21 | n | n | x | n | n
CN(c1ccccc1)S(=O)(=O)c1ccc(NC(=O)c2ccccc2)cc1 | n | n | n | x | x
CC1Oc2ccccc2N(CC(=O)c2ccccc2)C1=O (stereo not given) | n | 59.6 | n | n | n
Cc1ccc(N(CC(=O)NC(C)(C)C)C(=O)CCC(=O)Nc2nccs2)c(C)c1 | n | n | x | x | x
CC1(C)CC(=O)c2c(-c3cccs3)n[nH]c2C1 | n | 64 | x | n | n
O=C(Cn1cc([N+](=O)[O-])ccc1=O)NCC1COc2ccccc2O1 (stereo not given) | n | n | x | x | x
NC(=O)c1ccc(NC(=O)COC(=O)c2ccccc2Nc2ccccc2)cc1 | n | 56.1 | n | n | n
CCN(CC)c1ccc(/C=C/c2cc(-c3ccccc3)c3ccccc3n2)cc1 | n | 54.5 | 76.1 | n | n | S1P3 antag-2=90.2
Cc1cc(C)c(OCC(=O)NCC2COc3ccccc3O2)c(C)c1 (stereo not given) | n | n | x | x | x
O=C1N/C(=N\S(=O)(=O)Cc2ccccc2)S/C1=C/c1cc([N+](=O)[O-])ccc1O | n | n | 32.0 | x | x | S1P3 antag-2=n
COC(=O)c1cccc(S(=O)(=O)N2CCOCC2)c1 | n | n | x | x | x
CCSc1ncc(Cl)c(C(=O)Nc2ccccc2)n1 | n | n | n | n | n
O=C(CCNS(=O)(=O)c1ccccc1F)OCc1ccccc1Cl | n | n | x | x | x
CCN(CC(=O)Nc1c(F)cccc1F)C(=O)C1COc2ccccc2O1 (stereo not given) | n | n | x | x | x
Cn1c(SCc2ccccc2)nnc1-c1c[nH]c2ccccc12 | n | n | x | x | x
COc1ccc(Cl)cc1NC(=O)CCc1nnc2ccc(N3CCN(C)CC3)nn12 | n | n | x | x | x
Cc1ccc(-c2nnc(Nc3ccc(C(=O)N(C)C)cc3)c3ccccc23)cc1S(=O)(=O)NCC1CCCO1 (stereo not given) | n | n | n | n | n
C=CCn1c(SCC(=O)c2ccc(O)c(O)c2)nnc1-c1ccccc1OC | n | n | n | x | x
CCN(CC)S(=O)(=O)c1ccc(NC(=O)CCN2C(=O)C3CC=CCC3C2=O)cc1 (stereo not given) | n | n | x | x | x
CC(C)N(C(=O)[C@H]1C[C@H](CC(=O)NCCCn2ccnc2)C(=O)N2CCc3c([nH]c4ccc(Cl)cc34)[C@]12C)C(C)C | x | n | x | x | x
O=C(NNC(=O)C1C2C=CC(C2)C1C(=O)O)c1ccccc1O (stereo not given) | n | n | x | x | x
Cc1ccc(-c2nnc(Nc3ccc(C(=O)N(C)C)cc3)c3ccccc23)cc1S(=O)(=O)NC(C)(C)CO | n | n | n | x | x
Cc1ccc(N/N=C2/CCCNC2=O)cc1 | n | n | x | x | x
Cc1nn(-c2ccccc2)c(C)c1C(=O)OC(C)C(=O)NC1CCCCC1C (stereo not given) | n | n | x | x | x
SMILES | T cell modulator | Yeast superoxide | S1P3 antag-1 | CR mimetic CP | DHE fluor count | others
c1ccc(Cc2nnc3n2N=C(c2ccccc2)CS3)cc1 | n | n | 29.0 | x | x | S1P3 antag-2=n
CC(=O)Nc1ccc(S(=O)(=O)Nc2cc(-c3ccccc3)nn2C)cc1 | n | n | n | x | x
O=C(NC1CCCCCC1)c1ccco1 | n | n | x | x | x
O=C(OC1CCCCC1=O)c1ccc(F)c(S(=O)(=O)N2CCOCC2)c1 (stereo not given) | n | n | x | x | x
N#Cc1c2ccc([N+](=O)[O-])cc2[n+]([O-])n1-c1ccccc1 | n | n | x | x | x
CSc1ncc(Cl)c(C(=O)Nc2ccccc2[N+](=O)[O-])n1 | n | n | x | x | x
CCSc1ncc(Cl)c(C(=O)Nc2ccccc2C)n1 | n | 62.0 | x | n | n
CSc1ncc(Cl)c(C(=O)Nc2ccccc2C)n1 | n | n | x | n | n
COc1ccc(CCC(=O)NCCOc2ccc(C)cc2)cc1 | n | 39.3 | x | n | n
CCOC(=O)c1ccccc1N/C=C/C(=O)c1cccs1 | n | 63.4 | n | n | n
CC(=O)[C@@]1(O)CCC2C3CC[C@H]4C[C@@H](O)CC[C@]4(C)C3CC[C@@]21C (stereo not given in full) | n | n | x | n | n
Cc1cc(C)n(C(C)CNS(=O)(=O)c2ccccc2)n1 (stereo not given) | n | n | x | x | x
CC1CN(S(=O)(=O)c2ccc(C(=O)Nc3ccccc3F)cc2)CC(C)O1 (stereo not given) | n | n | x | x | x
O=C(/C=C/c1cccs1)NC(=S)NNC(=O)Cc1cccs1 | n | 39.3 | x | n | n
N#CCCN(Cc1ccccc1)C(=S)NC(=O)c1ccccc1 | n | 57.2 | x | n | n
CCCc1n[nH]c2c1C(=O)CC(C)(C)C2 | n | n | n | x | x
